Data from ChEMBL document CHEMBL4831478, “Bispecific Estrogen Receptor α Degraders Incorporating Novel Binders Identified Using DNA-Encoded Chemical Library Screening” (J Med Chem, 2021).

Assays:
Estrogen receptor [1] = molecular target: Estrogen receptor (Homo sapiens, UniProt P03372, Y537S); test: Binding affinity to ERalpha Y537S mutant (unknown origin) expressed in Escherichia coli preincubated for 15 mins followed by ligand addition and measured after 1 hr by fluorescent polarization assay
Outline: (§1)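 ERα LBD (aa 307–554), WT or D538G, S463P, Y537S, with N-terminal Avi-Tev-His tag, expressed in E. coli T7 Express (20 °C, 12 h, IPTG). Purified by Ni-NTA then size exclusion. Compound preincubated with protein 15 min, fluorescent ligand added, 1 h at room temperature. FP read ex 485/em 535 nm; duplicate runs averaged.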

MCF7 [2] = test: Antiproliferative activity against human MCF7 cells assessed as growth inhibition preincubated with estradiol for 30 mins followed by compound addition and measured after 7 days by CellTiter-Glo assay; format: functional; details: MCF7, 168 h, time 7 day
Outline: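 MCF7 cells seeded in hormone-deprived media for 72 h. All wells except minimum-signal controls received 0.1 nM estradiol for 30 min, then compound in a 10-point dose series. Incubated 7 days at 37 °C, 5% CO2; ATP content read by CellTiter-Glo 2.0. Duplicate runs averaged.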

MCF7 [3] = test: Antiproliferative activity against human MCF7 cells assessed as growth inhibition preincubated with estradiol for 30 mins followed by compound addition and measured after 72 hrs by CellTiter-Glo assay; format: functional
Estrogen receptor [4] = molecular target: Estrogen receptor (Homo sapiens, UniProt P03372, S463P); test: Binding affinity to ERalpha S463P mutant (unknown origin) expressed in Escherichia coli preincubated for 15 mins followed by ligand addition and measured after 1 hr by fluorescent polarization assay; outline: as §1
Estrogen receptor [5] = molecular target: T1, Estrogen receptor (Homo sapiens, UniProt P03372); test: Binding affinity to recombinant His-tagged ERalpha LBD (307 to 554 residue) (unknown origin) expressed in Escherichia coli preincubated for 15 mins followed by ligand addition and measured after 1 hr by fluorescent polarization assay; outline: as §1
T1 sequence (P03372 whole entry): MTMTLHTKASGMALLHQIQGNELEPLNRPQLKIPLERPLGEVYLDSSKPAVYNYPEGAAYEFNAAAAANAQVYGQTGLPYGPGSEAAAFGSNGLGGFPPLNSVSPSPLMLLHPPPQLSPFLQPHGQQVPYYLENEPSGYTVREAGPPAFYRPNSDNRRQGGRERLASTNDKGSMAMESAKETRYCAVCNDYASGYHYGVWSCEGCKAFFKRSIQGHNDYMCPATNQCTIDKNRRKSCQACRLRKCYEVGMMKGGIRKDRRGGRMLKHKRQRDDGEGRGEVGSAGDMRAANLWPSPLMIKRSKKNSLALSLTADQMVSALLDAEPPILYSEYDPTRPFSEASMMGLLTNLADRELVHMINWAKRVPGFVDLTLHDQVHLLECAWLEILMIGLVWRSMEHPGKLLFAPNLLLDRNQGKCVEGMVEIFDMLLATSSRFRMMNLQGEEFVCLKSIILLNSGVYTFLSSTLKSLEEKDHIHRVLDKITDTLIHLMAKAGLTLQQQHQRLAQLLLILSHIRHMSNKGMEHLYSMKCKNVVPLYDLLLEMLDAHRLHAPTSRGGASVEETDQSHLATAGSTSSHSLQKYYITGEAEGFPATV

Estrogen receptor [6] = molecular target: T1, Estrogen receptor; test: Induction of ERalpha degradation in human MCF7 cells assessed as decrease in ERalpha protein expression incubated for 48 hrs under hormone-deprived medium by Western blot analysis; format: cell-based
Outline: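 In-cell western: MCF7 seeded in hormone-deprived media for 72 h, then 10-point dose series in the same media for 48 h. Minimum-signal control compound at 1 μM. Cells fixed (4% formaldehyde), permeabilized (0.1% Triton X-100), blocked (3% fish gelatin), stained for ERα and α-tubulin, imaged; ERα normalized to tubulin.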

Estrogen receptor [7] = molecular target: Estrogen receptor (Homo sapiens, UniProt P03372, D538G); test: Binding affinity to ERalpha D538G mutant (unknown origin) expressed in Escherichia coli preincubated for 15 mins followed by ligand addition and measured after 1 hr by fluorescent polarization assay; outline: as §1
Estrogen receptor [8] = molecular target: T1, Estrogen receptor; test: Induction of ERalpha degradation in human MCF7 cells assessed as decrease in ERalpha protein expression incubated for 48 hrs by Western blot analysis; format: cell-based
[9] = Volume of distribution at steady state in CD1 mouse at 0.3 mg/kg, iv administered as cassette dosing […]; format: ADME, organism-based; details: in vivo, read-out: Vdss
[10] = Plasma protein binding in human; format: ADME, cell-free; details: read-out: PPB
[11] = Clearance in CD1 mouse at 0.3 mg/kg, iv administered as cassette dosing […]; format: ADME, organism-based; details: in vivo
[12] = Bioavailability in CD1 mouse at 10 mg/kg, sc administered as single dose […]; format: ADME, organism-based; details: in vivo
[13] = AUCinfinity in CD1 mouse at 10 mg/kg, sc administered as single dose […]; format: ADME, organism-based; design: route subcutaneous, dose 10 mg/kg; details: in vivo
[14] = Microsomal stability in mouse liver microsomes assessed as intrinsic clearance measured upto 60 mins; format: ADME, Microsome; details: read-out: CLH
Outline: (§2)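 Compounds at 2 μM final incubated with pooled human or male mouse liver microsomes. Percent remaining measured at 0, 15, 30, 45 and 60 min and used to calculate in vitro half-life.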

[15] = Microsomal stability in human liver microsomes assessed as intrinsic clearance measured upto 60 mins; format: ADME, Microsome; details: read-out: CLH; outline: as §2
[16] = Half life in CD1 mouse at 0.3 mg/kg, iv administered as cassette dosing […]; format: ADME, organism-based; details: in vivo
[17] = Solubility of compound; format: physicochemical
[18] = Half life in CD1 mouse at 10 mg/kg, sc administered as single dose […]; format: ADME, organism-based; details: in vivo
[19] = Apparent permeability of compound across apical to basolateral side in MDCK cells; format: ADME, cell-based, Canis lupus familiaris; details: dog
[20] = Cmax in CD1 mouse at 10 mg/kg, sc administered as single dose […]; format: ADME, organism-based; design: route subcutaneous, dose 10 mg/kg; details: in vivo
[21] = molecular target: T2, Estrogen receptor (Homo sapiens) (UniProt P03372); test: Induction of ERalpha degradation in human MCF7 cells assessed as degradation maximum incubated for 48 hrs under starved CSS media condition by Western blot analysis relative to control; format: cell-based
T2 sequence (whole entry): T1 sequence (P03372 whole entry)
Outline: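 MCF7 cells in hormone-deprived media (agonist mode) or full-serum media (antagonist mode) were treated with 1 μM compound over a 48 h time course. Cells were lysed and ERα was detected by western blot, with tubulin as the normalizer.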

MCF7 [22] = test: Antiproliferative activity against human MCF7 cells assessed as growth inhibition preincubated with estradiol for 30 mins followed by compound addition and measured after 7 days by CellTiter-Glo assay; details: MCF7, 7 days
Estrogen receptor [23] = molecular target: T1, Estrogen receptor; test: Induction of ERalpha degradation in human MCF7 cells assessed as decrease in ERalpha protein expression incubated for 24 hrs by Western blot analysis; format: cell-based
[24] = Toxicity in CD1 mouse xenografted with human MCF7 cells assessed as change in body weight at 3 mg/mouse, sc administered once weekly for 28 days; details: in vivo, 672 h
MCF7 [25] = test: Antitumor activity against human MCF7 cells xenografted in CD1 mouse assessed as tumor growth inhibition at 3 mg/kg, sc administered once daily for 28 days by caliper method; details: 672 h, read-out: TGI

Chain of Estrogen receptor (Homo sapiens, UniProt P03372, S463P) (P03372 whole entry S463P, the tested form may be a part): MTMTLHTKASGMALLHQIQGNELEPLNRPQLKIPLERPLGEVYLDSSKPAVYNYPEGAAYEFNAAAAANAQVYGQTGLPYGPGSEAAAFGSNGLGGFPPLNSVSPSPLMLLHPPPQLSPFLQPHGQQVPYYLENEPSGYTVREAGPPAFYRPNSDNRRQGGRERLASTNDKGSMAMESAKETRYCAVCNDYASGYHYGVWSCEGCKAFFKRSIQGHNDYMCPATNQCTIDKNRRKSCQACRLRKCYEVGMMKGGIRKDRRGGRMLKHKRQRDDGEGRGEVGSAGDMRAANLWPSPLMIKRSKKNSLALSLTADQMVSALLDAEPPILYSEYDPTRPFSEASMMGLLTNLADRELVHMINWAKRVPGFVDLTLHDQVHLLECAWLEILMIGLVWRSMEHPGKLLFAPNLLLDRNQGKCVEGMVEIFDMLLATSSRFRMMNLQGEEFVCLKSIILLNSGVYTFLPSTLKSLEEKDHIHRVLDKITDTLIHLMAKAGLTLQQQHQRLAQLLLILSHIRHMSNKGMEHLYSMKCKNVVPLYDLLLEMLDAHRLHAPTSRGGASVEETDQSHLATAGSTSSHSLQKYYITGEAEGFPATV
Chain of Estrogen receptor (Homo sapiens, UniProt P03372, Y537S) (P03372 whole entry Y537S, the tested form may be a part): as the sequence (P03372 whole entry S463P, the tested form may be a part) above, with P463S, Y537S counted along it
Chain of Estrogen receptor (Homo sapiens, UniProt P03372, D538G) (P03372 whole entry D538G): as the sequence (P03372 whole entry S463P, the tested form may be a part) above, with P463S, D538G counted along it

Row | SMILES | IC50 (Estrogen receptor [1]) | GI50 (MCF7 [2]) | GI50 (MCF7 [3]) | IC50 (Estrogen receptor [4]) | IC50 (Estrogen receptor [5]) | IC50 (Estrogen receptor [7]) | also measured
1 | Cc1c(-c2ccc(O)cc2)n(Cc2ccc(OCCn3cc(COCCOc4cccc5c4C(=O)N(C4CCC(=O)NC4=O)C5=O)nn3)cc2)c2ccc(O)cc12 (stereo not drawn) | 3.2 nM | 3250 nM | > 10000 nM | 2.1 nM | 1.6 nM | 4.7 nM | DC50 (Estrogen receptor [6]): 2500 nM
2 | Oc1cccc(CN(CCOCCN2CCCCC2)CC2(c3ccccc3F)CCCC2)c1Cl |  | 3100 nM | > 10000 nM |  | 83 nM |  | 
3 | Cc1ncsc1-c1ccc(CNC(=O)N2C[C@H](O)CC2C(=O)[C@H](NC(=O)C2(F)CC2)C(C)(C)C)c(OCCOCc2cn(CCOc3ccc(Cn4c(-c5ccc(O)cc5)c(C)c5cc(O)ccc54)cc3)nn2)c1 (stereo partly drawn) | 52 nM | 34 nM | > 10000 nM | 14 nM | 5.3 nM | 29 nM | DC50 (Estrogen receptor [8]): 27 nM
4 | Oc1cccc(CN(CC2(c3ccccc3F)CCCC2)c2ccccc2)c1Cl |  | > 10000 nM | < 5 nM |  | 15 nM |  | 
5 | Oc1cccc(CN(CCN2CCCCC2)CC2(c3ccccc3F)CCCC2)c1Cl |  |  |  |  | > 10000 nM |  | 
6 | Cc1ncsc1-c1ccc([C@H](C)NC(=O)[C@@H]2C[C@@H](O)CN2C(=O)[C@H](NC(=O)COCc2cn(CCOc3ccc(N(Cc4cccc(O)c4Cl)CC4(c5ccccc5F)CCCC4)cc3)nn2)C(C)(C)C)cc1 | 332 nM | 165 nM | > 10000 nM | 170 nM | 17 nM | 269 nM | Vd [9]: 1.24 L/kg; fraction unbound [10]: < 0.004; clearance [11]: 20 mL/min/kg; bioavailability [12]: 83%; AUC(0-inf) [13]: 9.8 µM·h; microsomal CLint [14]: 199 µL/min/mg; microsomal CLint [15]: 31 µL/min/mg; DC50 (Estrogen receptor [8]): 4.2 nM; half-life [16]: 2.7 h; solubility [17]: < 0.2 µM; half-life [18]: 21 h; Papp A→B [19]: < 0.1 ×10⁻⁶ cm/s; Cmax [20]: 1500 nM
7 | Oc1cccc(CN(CC2(c3ccccc3F)CCCC2)c2ccc(OCCN3CCCCC3)cc2)c1Cl |  | 68 nM | > 10000 nM |  | 8 nM |  | DC50 (Estrogen receptor [6]): 15 nM; Activity [21]: 70%
8 | Oc1cccc(CN(CCCN2CCCCC2)CC2(c3ccccc3F)CCCC2)c1Cl |  |  |  |  | 960 nM |  | 
9 | Cc1ncsc1-c1ccc([C@H](C)NC(=O)[C@@H]2C[C@@H](O)CN2C(=O)[C@@H](NC(=O)COCc2cn(CCOc3ccc(Cn4c(-c5ccc(O)cc5)c(C)c5cc(O)ccc54)cc3)nn2)C(C)(C)C)cc1 | 8.1 nM | 247 nM | > 10000 nM | 21 nM | 11 nM | 287 nM | DC50 (Estrogen receptor [6]): 20 nM
10 | CN(Cc1cccc(O)c1Cl)CC1(c2ccccc2OCCN2CCCCC2)CCCC1 |  | 3140 nM | > 10000 nM |  | > 10000 nM |  | 
11 | CN[C@H](C)C(=O)N[C@H](C(=O)N1CCC[C@H]1c1nc(C(=O)c2ccc(F)cc2)cs1)C1CCN(C(=O)COCCOCc2cn(CCOc3ccc(Cn4c(-c5ccc(O)cc5)c(C)c5cc(O)ccc54)cc3)nn2)CC1 |  | > 10000 nM |  |  | 52 nM |  | GI50 (MCF7 [22]): > 10000 nM; DC50 (Estrogen receptor [23]): > 10000 nM
12 | C[C@]12CC[C@@H]3c4ccc(O)cc4C[C@@H](CCCCCCCCC[S+]([O-])CCCC(F)(F)C(F)(F)F)[C@H]3[C@@H]1CC[C@@H]2O (stereo partly drawn) [FULVESTRANT] |  |  |  |  |  |  | Activity [24]: Non-Toxic; inhibition in vivo at 3 mg/kg (MCF7 [25]): 91.6%
13 | CN(Cc1cccc(O)c1Cl)C(C1CCCC1)C(F)(F)F (stereo not drawn) | 24 nM | > 10000 nM | 460 nM | 110 nM | 71 nM | 45 nM | 
14 | CN(Cc1cccc(O)c1Cl)CC1(c2ccccc2F)CCCC1 | 8.1 nM | > 10000 nM | 550 nM | 21 nM | 15 nM | 7.2 nM | 
15 | Cc1ncsc1-c1ccc([C@H](C)NC(=O)[C@@H]2C[C@@H](O)CN2C(=O)[C@@H](NC(=O)COCCOCc2cn(CCOc3ccc(Cn4c(-c5ccc(O)cc5)c(C)c5cc(O)ccc54)cc3)nn2)C(C)(C)C)cc1 | 38 nM | 335 nM | > 10000 nM | 18 nM | 22 nM | 27 nM | DC50 (Estrogen receptor [6]): 20 nM
16 | CN[C@@H](C)C(=O)N[C@H](C(=O)N1CCC[C@H]1c1nc(C(=O)c2cccc(OCCOCc3cn(CCOc4ccc(Cn5c(-c6ccc(O)cc6)c(C)c6cc(O)ccc65)cc4)nn3)c2)cs1)C1CCCCC1 | 61 nM | 51 nM | > 10000 nM | 24 nM | 7.3 nM | 40 nM | DC50 (Estrogen receptor [8]): 174 nM
17 | Cc1ncsc1-c1ccc([C@H](C)NC(=O)[C@@H]2C[C@@H](O)CN2C(=O)[C@@H](NC(=O)COCCOCCOCc2cn(CCOc3ccc(Cn4c(-c5ccc(O)cc5)c(C)c5cc(O)ccc54)cc3)nn2)C(C)(C)C)cc1 | 15 nM | 211 nM | > 10000 nM | 6 nM | 22 nM | 9.3 nM | DC50 (Estrogen receptor [6]): 9 nM
18 | CN(Cc1cccc(O)c1Cl)CC1(c2ccc(OCCN3CCCCC3)cc2F)CCCC1 |  | > 10000 nM | < 5 nM |  | 62 nM |  | 
